Assay results reported in ChEMBL document CHEMBL4725418, “Design, Synthesis, and Structure-Activity Relationship Studies of Dual Inhibitors of Soluble Epoxide Hydrolase and 5-Lipoxygenase” (J Med Chem, 2020).
Activity calls are given as the source filed them. The calls are words filed in the database; no cut-off is given here.

What was measured:
[1] = Tmax in Swiss CD-1 mouse at 3 mg/kg, po administered as single dose by LC-MS analysis; type: ADME, organism-based; details: in vivo
Procedure, shortened: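 Male Swiss CD-1 mice received a single oral dose of 3 mg/kg in 1% methylcellulose/Tween80 (99:1); nine mice treated, three vehicle controls, three mice per time point. Serum analyzed by LC-MS for concentration–time profile.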

[2] = molecular target: T1, Bifunctional epoxide hydrolase 2 (Homo sapiens, UniProt P34913); assay: Inhibition of human sEH (1 to 555 residues) expressed in Escherichia coli BL21-(DE3) using PHOME substrate incubated for 30 to 45 mins by fluorescence based assay
T1 sequence (P34913 whole entry): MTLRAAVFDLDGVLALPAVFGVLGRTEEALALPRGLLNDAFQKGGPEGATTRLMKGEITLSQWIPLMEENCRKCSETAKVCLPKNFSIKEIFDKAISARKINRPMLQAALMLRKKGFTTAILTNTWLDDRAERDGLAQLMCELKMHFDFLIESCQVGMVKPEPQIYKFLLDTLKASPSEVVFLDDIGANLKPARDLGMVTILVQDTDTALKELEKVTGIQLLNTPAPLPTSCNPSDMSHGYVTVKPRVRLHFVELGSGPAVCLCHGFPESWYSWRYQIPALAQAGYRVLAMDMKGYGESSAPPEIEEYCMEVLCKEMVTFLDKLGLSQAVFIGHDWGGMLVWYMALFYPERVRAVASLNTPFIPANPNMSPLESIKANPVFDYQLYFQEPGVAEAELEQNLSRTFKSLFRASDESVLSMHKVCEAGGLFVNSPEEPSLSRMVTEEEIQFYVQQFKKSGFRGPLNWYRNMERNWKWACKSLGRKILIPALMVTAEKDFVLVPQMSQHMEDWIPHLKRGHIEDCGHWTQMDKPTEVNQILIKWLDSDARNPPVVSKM

HepG2 = assay: Cytotoxicity in human HepG2 cells assessed as effect on cell viability up to 25 uM incubated for 48 hrs by CellTiter-Glo luminescent cell viability assay; type: cell-based; details: hepg2, 48 h
Procedure, shortened: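 Cell viability measured by CellTiter-Glo luminescence, quantifying ATP as an indicator of viable cells.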

[3] = Metabolic stability in rat liver microsomes assessed as compound remaining after 60 mins; type: ADME, Microsome; details: read-out: Stabilty
Procedure, shortened: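 Compound incubated with rat liver microsomes for 60 min; percent parent compound remaining determined; n ≥ 3.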

[4] = molecular target: T2, Polyunsaturated fatty acid lipoxygenase ALOX12 (Homo sapiens) (UniProt P18054); assay: Activation of 12-LOX in human PMNL pre-incubated for 15 mins before addition of AA and A23187 and measured after 10 mins by HPLC/UV assay; details: filed as activator, time 25.0 min
T2 sequence (whole entry): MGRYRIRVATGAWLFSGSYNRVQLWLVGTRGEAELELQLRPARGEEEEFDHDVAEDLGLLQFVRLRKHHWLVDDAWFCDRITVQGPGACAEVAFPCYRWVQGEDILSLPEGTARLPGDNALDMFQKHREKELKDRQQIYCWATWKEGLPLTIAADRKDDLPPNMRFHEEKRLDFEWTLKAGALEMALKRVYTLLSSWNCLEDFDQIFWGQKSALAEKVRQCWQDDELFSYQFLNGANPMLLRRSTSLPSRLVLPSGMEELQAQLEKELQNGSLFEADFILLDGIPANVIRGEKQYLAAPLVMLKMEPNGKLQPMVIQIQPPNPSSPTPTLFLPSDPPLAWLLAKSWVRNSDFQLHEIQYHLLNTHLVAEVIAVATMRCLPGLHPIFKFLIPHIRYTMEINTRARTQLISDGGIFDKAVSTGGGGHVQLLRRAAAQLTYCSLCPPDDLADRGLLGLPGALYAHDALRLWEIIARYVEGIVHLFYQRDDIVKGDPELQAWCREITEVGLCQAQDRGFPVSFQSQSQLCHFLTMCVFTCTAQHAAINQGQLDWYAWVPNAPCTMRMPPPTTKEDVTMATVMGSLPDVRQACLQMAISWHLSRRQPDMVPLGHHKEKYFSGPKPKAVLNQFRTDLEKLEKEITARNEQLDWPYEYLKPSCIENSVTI

Tmax [1]: 1 h
IC50 [2]: 1.2 nM
remaining at 1 h [3]: 50%
Activity [4]: Active
Compound: C[C@H](C#Cc1cccc(C(=O)NCCC(c2ccc(F)cc2)c2ccc(F)cc2)c1)N(O)C(N)=O
Activity (HepG2): Non-Toxic
